The source of these data is paper PMC11600146 (JACS Au, 2024).

Molecules are shown by their SMILES. ≈ marks a conversion by molar mass, not a printed value. Entries after “also recorded” stand apart in the source; their conditions may differ. Where only a bound is given, the exact number is not on record here.

Series [1] deals with K. pneumoniae 10031. As to the kind of experiment: MIC assay, broth microdilution. It is filed as cell-based. Conditions: Klebsiella pneumoniae, 10031, 22 h, read-out: K. pneumoniae 10031 MIC (μg/mL). A digest of the protocol: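 Broth microdilution adapted from NCCLS methods. Overnight cultures were diluted to OD600 0.006 in cation-adjusted Mueller–Hinton medium with 7% DMSO and incubated with a range of test compound concentrations at 37 °C for 22 h. MTT (5 mg/mL) was added for 3 h, solubilized with 2-propanol, and read as the absorbance difference at 570 and 690 nm. MIC was the lowest concentration with readings within 4-fold of bacteria-free wells.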
In general terms: Broth dilution looks for growth in wells or tubes with falling amounts of substance.

Series [2] has as its system E. coli 25922. The experiment in a line: MIC assay, broth microdilution. The class given is cell-based. To be noted: Escherichia coli, 25922, 22 h, read-out: E. coli 25922 MIC (μg/mL).
Series [3] has as its target T1, K. pneumoniae LpxH (Klebsiella pneumoniae, UniProt A6T5R0).
T1 sequence (A6T5R0 1-240): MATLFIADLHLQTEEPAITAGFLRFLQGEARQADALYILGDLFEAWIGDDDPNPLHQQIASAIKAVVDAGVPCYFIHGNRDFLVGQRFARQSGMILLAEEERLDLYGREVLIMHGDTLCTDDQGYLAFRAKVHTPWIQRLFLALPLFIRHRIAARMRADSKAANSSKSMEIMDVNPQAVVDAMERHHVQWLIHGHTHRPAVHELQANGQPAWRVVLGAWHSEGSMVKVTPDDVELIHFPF
The experiment in a line: LpxE-coupled LpxH activity assay. It is filed as biochemical. An outline of the steps: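 LpxE-coupled assay with GB1-K. pneumoniae LpxH-His10, 10 ng/mL final (1 ng/mL for two analogs, with an extended time course), 100 μM UDP-DAGn. Buffer: Tris-HCl pH 8.0, BSA, Triton X-100, 1 mM MnCl2, DTT, 10% DMSO. Reaction at 37 °C; time-point aliquots quenched with 5 mM EDTA, then A. aeolicus LpxE 5 μg/mL for 30 min, formic acid, malachite green, A620. Triplicates. IC50 from dose–response fit; Ki = IC50/(1+[S]/KM), KM 68.1 μM.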

Series [4] concerns the target T2, E. coli LpxH (Escherichia coli, UniProt P43341).
T2 sequence (P43341 1-240): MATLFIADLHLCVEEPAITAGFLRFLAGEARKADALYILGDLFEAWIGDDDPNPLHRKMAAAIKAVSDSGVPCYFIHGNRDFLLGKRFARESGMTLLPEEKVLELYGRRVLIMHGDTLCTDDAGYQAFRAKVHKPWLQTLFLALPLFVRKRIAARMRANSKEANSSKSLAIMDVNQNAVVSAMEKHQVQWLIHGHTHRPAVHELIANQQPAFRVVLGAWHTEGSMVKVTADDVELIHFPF
As to the kind of experiment: LpxE-coupled LpxH activity assay. The class given is biochemical. A digest of the protocol:
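LpxE-coupled assay with GB1-E. coli LpxH-His10 (10 ng/mL in 2× enzyme/inhibitor mix; 0.5 ng/mL final for two analogs, with a longer time course). Mixes were preincubated 10 min at 37 °C and quenched with EDTA, then LpxE 30 min, malachite green, A620. Run in triplicate. IC50 fitted; Ki from competitive equation, KM 61.7 μM.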

Series [5] concerns K. pneumoniae 10031. The experiment in a line: Time-kill kinetics. The class given is cell-based.
Series [6] relates to K. pneumoniae 10031. As to the kind of experiment: Spontaneous resistance development. It is filed as cell-based. A digest of the protocol: (§1)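 Five to six colonies per strain, from antibiotic-free LB agar, grown to OD 1 and concentrated tenfold. […] Colonies repassaged on fresh 8× MIC plates for 48 h, counted and sequenced. Frequency is resistant growth divided by initial inoculum density.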

For series [7], the system named is E. coli 25922. The experiment in a line: Spontaneous resistance development. The class given is cell-based. A digest of the protocol: as §1
For series [8], the system named is HEK293 cells. The experiment in a line: In vitro cytotoxicity, CellTiter-Glo 2.0 cell viability assay. The class given is cell-based.
Series [9] has as its system HepG2 cells. The series is described as above. Conditions: HepG2, 100 μM (63 μg/mL), 24 h. It is filed as cell-based.

Consider `CC(=O)N1CCc2cc(S(=O)(=O)N3CCN(c4cc(C(F)(F)F)cc(Cl)n4)CC3)ccc21` [JH-LPH-92], for which the figures for the MIC in series [1] and in [2] were 0.08 µg/mL (≈ 0.164 µM) and above 64 µg/mL, respectively.

For orientation: IC50 means the concentration at which inhibition is half-maximal. Lower therefore signals inhibition by little substance. The compound `CC(=O)N1CCc2cc(S(=O)(=O)N3CCN(c4nccc(C(F)(F)F)n4)CC3)ccc21` [JH-LPH-93] showed an IC50 in series [3] of 100 nM. The MIC in series [1] was 1.3 µg/mL (≈ 2.85 µM).

Take `CN(c1ccccc1C(=O)Nc1ccc(S(=O)(=O)N2CCN(c3cc(C(F)(F)F)cc(Cl)n3)CC2)cc1)S(C)(=O)=O` [JH-LPH-107]: the IC50 in [3] and in [4] was 0.13 nM in each case. Also, the MIC in series [2] was 0.31 µg/mL (≈ 0.49 µM). Moreover, in series [5] (time-kill, regrowth prevented up to 24 h at or above the MIC), the “type of antibiotic action” value is “bactericidal”. Besides, the “reduction of bacterial viability” value in series [5] (within 6 h, at or above the MIC) is reported as above 1000 fold. The “Rate of spontaneous resistance mutations @4× MIC” value is given as 2.0 × 10^-9 in series [6] (K. pneumoniae 10031, 4× MIC) and 2.5 × 10^-9 in [7] (E. coli 25922, 4× MIC). For the same compound, the “Rate of spontaneous resistance mutations @8× MIC” value is recorded as 9.1 × 10^-10 in series [6] (K. pneumoniae 10031, 8× MIC) and 1.4 × 10^-9 in [7] (E. coli 25922, 8× MIC). The “cytotoxicity (cell viability)” value in series [8] (HEK293, 100 μM (63 μg/mL), 24 h) is recorded as “did not cause any significant cytotoxicity; also recorded: no significant cytotoxicity”; in series [9] it was “did not cause any significant cytotoxicity; also recorded: no significant cytotoxicity”. Moreover, the safety index in [8] (no cytotoxicity at 63 μg/mL in HEK293 or HepG2 versus MICs 0.31 and 0.04 μg/mL) was above 100 fold.
